Experimental data reported in ChEMBL document CHEMBL4602630, “Synthesis and cytotoxicity evaluation of glycosidic derivatives of lawsone against breast cancer cell lines” (Bioorg Med Chem Lett, 2020).

Key:
MCF7 = experiment: Cytotoxicity against ER-positive human MCF7 cells assessed as redution in cell viability incubated for 72 hrs by SRB assay; assay type: functional, cell-based; details: MCF7, 72 h
Method in brief: (§1)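 Breast tumour lines from ATCC, each in its own medium with 10% FBS: SKBR-3 (HER2+) in McCoy's 5A; MCF-7 (ER+) in MEM plus 0.01 mg/mL human recombinant insulin; MDA-MB-231 (triple-negative) in DMEM. Cells were kept at 37°C, 5% CO2, humidified. Compounds were tested on 1x10^4 cells/well by sulforhodamine B assay. IC50 came from a nonlinear fit of log concentration vs normalized response (variable slope).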

[1] = Cytotoxicity against human HGF cells assessed as redution in cell viability incubated for 72 hrs by SRB assay; assay type: cell-based
Method in brief: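 Non-tumour human HGF cells were obtained under UFSC ethics approval 021/2009 and kept at 37°C, 5% CO2, humidified, with 10% FBS. Compounds were tested on 1x10^4 cells/well by sulforhodamine B assay. IC50 came from a nonlinear variable-slope fit of log concentration vs normalized response.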

SK-BR-3 = experiment: Cytotoxicity against HER2-positive human SKBR3 cells assessed as redution in cell viability incubated for 72 hrs by SRB assay; assay type: functional, cell-based; details: SK-BR-3, 72 h
[2] = Selectivity index, ratio of IC50 for human HGF cells to IC50 for SKBR3 cells; assay type: toxicity; details: HGF cells versus SKBR3 cells, read-out: Ratio IC50
MDA-MB-231 = experiment: Cytotoxicity against triple-negative human MDA-MB-231 cells assessed as redution in cell viability incubated for 72 hrs by SRB assay; assay type: functional, cell-based; details: MDA-MB-231, 72 h; method in brief: as §1
[3] = Selectivity index, ratio of IC50 for human HGF cells to IC50 for MDA-MB-231 cells; assay type: toxicity; details: HGF cells versus MDA-MB-231 cells, read-out: Ratio IC50
[4] = Selectivity index, ratio of IC50 for human HGF cells to IC50 for MCF7 cells; assay type: toxicity; details: HGF cells versus MCF7 cells, read-out: Ratio IC50

| SMILES | IC50 (MCF7) [µM] | IC50 [1] [µM] | IC50 (SK-BR-3) [µM] | selectivity ratio [2] | IC50 (MDA-MB-231) [µM] | selectivity ratio [3] | selectivity ratio [4] |
| --- | --- | --- | --- | --- | --- | --- | --- |
| CC(=O)OC[C@H]1O[C@@H](n2cc(COC3=CC(=O)c4ccccc4C3=O)nn2)[C@H](OC(C)=O)[C@@H](OC(C)=O)[C@@H]1OC(C)=O | 3.33 | 17.7 | 0.78 | 22 | 14 |  |  |
| CC(=O)OC[C@H]1O[C@@H](OC2=CC(=O)c3ccccc3C2=O)[C@H](OC(C)=O)[C@@H](OC(C)=O)[C@H]1OC(C)=O | 13.6 | 34.6 | 8.86 |  | 13.3 |  |  |
| CC(=O)OC[C@H]1O[C@H](OC2=CC(=O)c3ccccc3C2=O)[C@H](OC(C)=O)[C@@H](OC(C)=O)[C@@H]1OC(C)=O | 3.52 | 20.2 | 2.11 |  | 8.29 |  |  |
| CC(=O)N[C@H]1[C@@H](OC2=CC(=O)c3ccccc3C2=O)O[C@H](COC(C)=O)[C@@H](OC(C)=O)[C@@H]1OC(C)=O | 6.59 | 40.2 | 3.41 |  | 19.8 |  |  |
| CC(=O)OC[C@H]1O[C@H](OC2=CC(=O)c3ccccc3C2=O)[C@H](OC(C)=O)[C@@H](OC(C)=O)[C@H]1OC(C)=O | 4.58 | 35.7 | 2.51 |  | 9.18 | 4 | 8 |
| O=C1C=C(OCc2cn([C@@H]3O[C@H](CO)[C@H](O)[C@H](O)[C@H]3O)nn2)C(=O)c2ccccc21 | > 50 | > 50 | > 50 |  | > 50 |  |  |
| CC(=O)OC[C@H]1O[C@@H](n2cc(COC3=CC(=O)c4ccccc4C3=O)nn2)[C@H](OC(C)=O)[C@@H](OC(C)=O)[C@H]1OC(C)=O | 4.22 | 27.6 | 1.27 | 22 | 16.7 |  |  |
| CC(=O)N[C@@H]1[C@@H](O)[C@H](O)[C@@H](CO)O[C@H]1n1cc(COC2=CC(=O)c3ccccc3C2=O)nn1 | > 50 | > 50 | > 50 |  | > 50 |  |  |
| CC(=O)O[C@H]1[C@H](OC(C)=O)[C@H](OC2=CC(=O)c3ccccc3C2=O)O[C@@H](C)[C@H]1OC(C)=O | 11 | 19.8 | 9.52 |  | 18.2 |  |  |
| CC(=O)O[C@@H]1[C@H](OC(C)=O)[C@H](C)O[C@H](n2cc(COC3=CC(=O)c4ccccc4C3=O)nn2)[C@H]1OC(C)=O | 9.74 | 38.1 | 3.32 |  | 23.4 |  |  |
| CC(=O)N[C@H]1[C@H](OC2=CC(=O)c3ccccc3C2=O)O[C@H](COC(C)=O)[C@@H](OC(C)=O)[C@@H]1OC(C)=O | 16.3 | > 50 | 8.3 |  | 27.6 |  |  |
| O=C1C=C(OCc2cn([C@@H]3O[C@H](CO)[C@@H](O)[C@H](O)[C@H]3O)nn2)C(=O)c2ccccc21 | 38.9 | > 50 | 34.7 |  | > 50 |  |  |
| CC(=O)O[C@H]1[C@H](OC(C)=O)[C@@H](OC2=CC(=O)c3ccccc3C2=O)O[C@@H](C)[C@H]1OC(C)=O | 5.02 | > 50 | 2.41 |  | 8.65 |  |  |
| C[C@@H]1O[C@H](n2cc(COC3=CC(=O)c4ccccc4C3=O)nn2)[C@@H](O)[C@H](O)[C@@H]1O | > 50 | > 50 | > 50 |  | > 50 |  |  |
| CC(=O)OC[C@H]1O[C@@H](OC2=CC(=O)c3ccccc3C2=O)[C@H](OC(C)=O)[C@@H](OC(C)=O)[C@@H]1OC(C)=O | 4.76 | 19.1 | 2.96 |  | 12.6 |  |  |
| CC(=O)N[C@@H]1[C@@H](OC(C)=O)[C@H](OC(C)=O)[C@@H](COC(C)=O)O[C@H]1n1cc(COC2=CC(=O)c3ccccc3C2=O)nn1 | 28.9 | > 50 | 17 |  | > 50 |  |  |
| COc1cccc2c1C(=O)c1c(O)c3c(c(O)c1C2=O)C[C@@](O)(C(=O)CO)C[C@@H]3O[C@H]1C[C@H](N)[C@H](O)[C@H](C)O1 [DOXORUBICIN] | 0.38 | > 50 |  |  |  |  |  |
| O=C1C=C(O)C(=O)c2ccccc21 [LAWSONE] | > 50 | > 50 | > 50 |  | > 50 |  |  |
